Tests used:
[1] = Biodistribution in rhesus monkey occipital lobe at 150.3 MBq, iv after 82.5 mins; assay type: ADME, organism-based, Macaca mulatta; settings: in vivo, 1.375 h
[2] = Biodistribution in rhesus monkey entorhinal cortex at 150.3 MBq, iv after 15 mins; assay type: ADME, organism-based, Macaca mulatta; settings: in vivo, 0.25 h
Outline: (§1)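 Single male rhesus monkey anesthetized with ketamine 10 mg/kg im, head fixed. Attenuation correction by 20 min 68Ge-68Ga transmission scan. [11C]-tracer in saline (pH 7.4) given iv, specific radioactivity 2.9 TBq/μmol at injection. Dynamic 3D PET emission scan over 90 min in frames of 0.5 to 5 min. MRI T1 images used to define VOIs. Uptake expressed as […].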

Hippocampus [3] = test: Biodistribution in rhesus monkey hippocampus at 150.3 MBq, iv after 47 mins; assay type: ADME, organism-based, Macaca mulatta; settings: in vivo
Outline: (§2)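 Male rhesus monkey under ketamine 10 mg/kg im, head fixed; 20 min 68Ge-68Ga transmission scan, then 90 min dynamic 3D PET (6×0.5, 7×1, 20×2, 8×5 min frames) after iv [11C]-labelled tracer in saline, specific radioactivity about 2.9 TBq/μmol at injection. Regions defined on T1-weighted MRI; uptake expressed as % injected dose per mL.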

Striatum [4] = test: Biodistribution in rhesus monkey striatum at 150.3 MBq, iv after 11 mins; assay type: ADME, organism-based, Macaca mulatta; settings: in vivo
[5] = Biodistribution in rhesus monkey cerebellum at 150.3 MBq, iv after 1.25 mins; assay type: ADME, organism-based, Macaca mulatta; settings: in vivo, 75 s
Outline: (§3)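 Male rhesus monkey under ketamine (10 mg/kg im) with head fixation. After a 20 min 68Ge-68Ga transmission scan, the [11C]-labelled tracer in saline (pH 7.4) was injected iv, at 2.9 TBq/μmol specific radioactivity at injection. A dynamic 3D PET scan followed over 90 min (6×0.5, 7×1, 20×2, 8×5 min frames). Regions were defined on T1-weighted 1.5 T MRI, and uptake is given as %ID/mL.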

Striatum [6] = test: Biodistribution in rhesus monkey striatum at 150.3 MBq, iv after 77.5 mins; assay type: ADME, organism-based, Macaca mulatta; settings: in vivo
Hippocampus [7] = test: Biodistribution in rhesus monkey hippocampus at 150.3 MBq, iv after 57.5 mins; assay type: ADME, organism-based, Macaca mulatta; settings: in vivo; outline: as §2
[8] = Biodistribution in rhesus monkey cerebellum at 150.3 MBq, iv after 39 mins; assay type: ADME, organism-based, Macaca mulatta; settings: in vivo, 0.65 h; outline: as §3
Hippocampus [9] = test: Biodistribution in rhesus monkey hippocampus at 150.3 MBq, iv after 72.5 mins; assay type: ADME, organism-based, Macaca mulatta; settings: in vivo; outline: as §2
Hippocampus [10] = test: Biodistribution in rhesus monkey hippocampus at 150.3 MBq, iv after 1.25 mins; assay type: ADME, organism-based, Macaca mulatta; settings: in vivo, 75 s; outline: as §1
[11] = Biodistribution in rhesus monkey cerebellum at 150.3 MBq, iv after 11 mins; assay type: ADME, organism-based, Macaca mulatta; settings: in vivo; outline: as §3
[12] = Biodistribution in rhesus monkey cerebellum at 150.3 MBq, iv after 6.5 mins; assay type: ADME, organism-based, Macaca mulatta; settings: in vivo; outline: as §3
[13] = Biodistribution in rhesus monkey occipital lobe at 150.3 MBq, iv after 43 mins; assay type: ADME, organism-based, Macaca mulatta; settings: in vivo
Outline: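 A male rhesus monkey was anaesthetised with ketamine 10 mg/kg im and placed in a head fixation device. A 20 min 68Ge-68Ga transmission scan was run for attenuation correction. Radiotracer in saline (pH 7.4) was given iv, about 52 pmol (18 ng), at 2.9 TBq/μmol at injection. A dynamic 3D PET scan followed for 90 min. Regional VOIs were defined on a T1-weighted MRI, with uptake expressed as %ID/mL.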

Hippocampus [14] = test: Biodistribution in rhesus monkey hippocampus at 150.3 MBq, iv after 13 mins; assay type: ADME, organism-based, Macaca mulatta; settings: in vivo; outline: as §1
[15] = Biodistribution in rhesus monkey cerebellum at 150.3 MBq, iv after 17 mins; settings: in vivo
[16] = Biodistribution in rhesus monkey retina at 150.3 MBq, iv after 35 mins; assay type: ADME, organism-based, Macaca mulatta; settings: in vivo
[17] = Biodistribution in rhesus monkey entorhinal cortex at 150.3 MBq, iv after 2.75 mins; assay type: ADME, organism-based, Macaca mulatta; settings: in vivo, 165 s; outline: as §1
[18] = Biodistribution in rhesus monkey cingulate cortex at 170.3 MBq, iv after 17 mins; assay type: ADME, organism-based, Macaca mulatta; settings: in vivo, in the assay text read “150.3 MBq” for “170.3 MBq”; outline: as §1
Hippocampus [19] = test: Biodistribution in rhesus monkey hippocampus at 150.3 MBq, iv after 0.25 mins; assay type: ADME, organism-based, Macaca mulatta; settings: in vivo, 15 s; outline: as §1
[20] = Biodistribution in rhesus monkey cerebellum at 150.3 MBq, iv after 4.5 mins; assay type: ADME, organism-based, Macaca mulatta; settings: in vivo, 0.075 h; outline: as §3
[21] = Biodistribution in rhesus monkey cerebellum at 150.3 MBq, iv after 25 mins; assay type: ADME, organism-based, Macaca mulatta; settings: in vivo; outline: as §3
[22] = Biodistribution in rhesus monkey cerebellum at 150.3 MBq, iv after 2.75 mins; assay type: ADME, organism-based, Macaca mulatta; settings: in vivo, 165 s; outline: as §3
[23] = Biodistribution in rhesus monkey entorhinal cortex at 150.3 MBq, iv after 49 mins; assay type: ADME, organism-based, Macaca mulatta; settings: in vivo; outline: as §1
[24] = Biodistribution in rhesus monkey occipital lobe at 150.3 MBq, iv after 39 mins; assay type: ADME, organism-based, Macaca mulatta; settings: in vivo, 0.65 h; outline: as §2
[25] = Biodistribution in rhesus monkey cerebellum at 150.3 MBq, iv after 41 mins; assay type: ADME, organism-based, Macaca mulatta; settings: in vivo; outline: as §3
[26] = Biodistribution in rhesus monkey entorhinal cortex at 150.3 MBq, iv after 2.25 mins; assay type: ADME, organism-based, Macaca mulatta; settings: in vivo, 135 s; outline: as §1
Striatum [27] = test: Biodistribution in rhesus monkey striatum at 150.3 MBq, iv after 27 mins; assay type: ADME, organism-based, Macaca mulatta; settings: in vivo, 0.45 h
[28] = Biodistribution in rhesus monkey cerebellum at 150.3 MBq, iv after 8.5 mins; assay type: ADME, organism-based, Macaca mulatta; settings: in vivo; outline: as §3
Striatum [29] = test: Biodistribution in rhesus monkey striatum at 150.3 MBq, iv after 15 mins; assay type: ADME, organism-based, Macaca mulatta; settings: in vivo, 0.25 h

## [11CH3]Oc1cccc(C(=O)NCCN2CCN(c3ncccc3C#N)CC2)c1
[1]
  Drug uptake: 8.356 kBq/ml
[2]
  Drug uptake: 22.26 kBq/ml
Hippocampus [3]
  Drug uptake: 9.35 kBq/ml
Striatum [4]
  Drug uptake: 28.08 kBq/ml
[5]
  Drug uptake: 51.01 kBq/ml
Striatum [6]
  Drug uptake: 8.262 kBq/ml
Hippocampus [7]
  Drug uptake: 7.745 kBq/ml
[8]
  Drug uptake: 10.98 kBq/ml
Hippocampus [9]
  Drug uptake: 8.523 kBq/ml
Hippocampus [10]
  Drug uptake: 55.94 kBq/ml
[11]
  Drug uptake: 24.15 kBq/ml
[12]
  Drug uptake: 31.35 kBq/ml
[13]
  Drug uptake: 9.37 kBq/ml
Hippocampus [14]
  Drug uptake: 23.13 kBq/ml
[15]
  Drug uptake: 18.41 kBq/ml
[16]
  Drug uptake: 57.58 kBq/ml
[17]
  Drug uptake: 41.01 kBq/ml
[18]
  Drug uptake: 18.9122 kBq/ml
Hippocampus [19]
  Drug uptake: 39.52 kBq/ml
[20]
  Drug uptake: 34.76 kBq/ml
[21]
  Drug uptake: 15.53 kBq/ml
[22]
  Drug uptake: 41.81 kBq/ml
[23]
  Drug uptake: 9.688 kBq/ml
[24]
  Drug uptake: 9.974 kBq/ml
[25]
  Drug uptake: 10.86 kBq/ml
[26]
  Drug uptake: 40.15 kBq/ml
Striatum [27]
  Drug uptake: 16.63 kBq/ml
[28]
  Drug uptake: 27.59 kBq/ml
Striatum [29]
  Drug uptake: 21.63 kBq/ml
